Test results as given in ChEMBL document CHEMBL4145631, “Riluzole-Triazole Hybrids as Novel Chemical Probes for Neuroprotection in Amyotrophic Lateral Sclerosis” (ACS Med Chem Lett, 2018).
Calls of active or inactive are those of the source.

Assays:
Cortical neurone [1] = test: Neuroprotective activity against kainate-induced cell death in mouse primary cortical neurons by cell counting method; type: functional, cell-based
Mus musculus [2] = organism: Mus musculus; test: Neuroprotective activity against kainate-induced cell death in mouse primary motor neurons by caspase activation method; type: functional
Mus musculus [3] = organism: Mus musculus; test: Neuroprotective activity against kainate-induced cell death in mouse primary motor neurons by cell counting method; type: functional
Cortical neurone [4] = test: Neuroprotective activity against kainate-induced cell death in mouse primary cortical neurons by MTT assay; type: functional, cell-based
Cortical neurone [5] = test: Neuroprotective activity against kainate-induced cell damage in mouse primary cortical neurons assessed as reversal of kainate-induced reduction in calcium flux by fura-2-AM dye based fluorescence assay; type: functional
Summary of the method: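 Mouse primary cortical neurons loaded with fura-2AM for 45 min, washed, then depolarized with 10 mM KCl to drive Ca2+ entry through voltage-gated calcium channels. Flux read on a plate-based system.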

Cortical neurone [6] = test: Neuroprotective activity against kainate-induced cell death in mouse primary cortical neurons by caspase activation method; type: functional, cell-based
Mus musculus [7] = organism: Mus musculus; test: Neuroprotective activity against kainate-induced cell death in mouse primary motor neurons by MTT assay; type: functional
Cortical neurone [8] = test: Neuroprotective activity against kainate-induced cell damage in mouse primary cortical neurons assessed as reduction in kainate-induced neurofilament loss by measuring increase in MAPK level at 1 uM pretreated followed by kainate challenge measured after 18 hrs by fluorescence assay; type: functional, cell-based; conditions: in the assay text read “MAP2” for “MAPK”
Summary of the method: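 Mouse primary cortical neurons cultured as previously described; dendritic processes stained with anti-MAP2 antibody. Cell-profile perimeter measured by image analysis, each condition normalized to kainate-only.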

Mus musculus [9] = organism: Mus musculus; test: Neuroprotective activity against kainate-induced cell damage in mouse primary motor neurons assessed as reversal of kainate-induced neuronal length preceding cell death by fluorescence assay; type: functional
Summary of the method: (§1)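 Mouse primary motor neurons, fixed after treatment and stained with SMI-32 for neurofilaments, then fluorescently imaged. Sholl analysis counted process intersections at each 100 μm radius from the cell centre. Ten cells per condition, three independent experiments, data pooled.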

Mus musculus [10] = organism: Mus musculus; test: Neuroprotective activity against kainate-induced cell damage in mouse primary motor neurons assessed as reversal of kainate-induced neuronal length preceding cell death at 500 nM by fluorescence assay; type: functional; summary of the method: as §1
Rattus norvegicus = test: Protection against glutamate-induced seizures in ip dosed Sprague-Dawley rat pretreated for 30 mins followed by glutamate challenge and measured for 30 mins; type: functional
Mus musculus [11] = organism: Mus musculus; test: Neuroprotective activity against kainate-induced cell damage in mouse primary motor neurons assessed as reversal of kainate-induced neuronal length preceding cell death at […] by fluorescence assay; type: functional; summary of the method: as §1
Cortical neurone [12] = test: Toxicity in mouse primary cortical neurons assessed as MAP2 loss by fluorescence assay; type: cell-based
Summary of the method: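 MAP2 immunostaining of dendritic processes in mouse primary cortical neurons, with cell-profile perimeter measured by image analysis.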

| SMILES | Activity (Cortical neurone [1]) | Activity (Mus musculus [2]) | Activity (Mus musculus [3]) | Activity (Cortical neurone [4]) | Activity (Cortical neurone [5]) | Activity (Cortical neurone [6]) | Activity (Mus musculus [7]) | Activity (Cortical neurone [8]) | Activity (Mus musculus [9]) | Activity (Mus musculus [10]) | ED50 (Rattus norvegicus) | Activity (Mus musculus [11]) | Activity (Cortical neurone [12]) |
| --- | --- | --- | --- | --- | --- | --- | --- | --- | --- | --- | --- | --- | --- |
| N=c1sc2cc(OC(F)(F)F)ccc2n1CCn1cc(-c2ccccc2)nn1 | inactive | inactive | inactive | inactive | Active | inactive | inactive | inactive | inactive |  |  |  |  |
| CCc1ccc(-c2cn(CCn3c(=N)sc4cc(OC(F)(F)F)ccc43)nn2)cc1 | inactive | inactive | inactive | inactive | Active | inactive | inactive | Active | inactive |  |  |  |  |
| N=c1sc2cc(OC(F)(F)F)ccc2n1CCn1cc(-c2ccncc2)nn1 | inactive | inactive | inactive | inactive | Active | inactive | inactive | Active |  | Active |  |  |  |
| Nc1nc2ccc(OC(F)(F)F)cc2s1 [RILUZOLE] | inactive | inactive | inactive | inactive |  | inactive | inactive | inactive |  |  | 3.2 mg/kg | Active |  |
| N=c1sc2cc(OC(F)(F)F)ccc2n1CCN1CCN(c2ccccc2)CC1 |  |  |  |  |  |  |  |  |  |  | 3.5 mg/kg |  |  |
| COC(=O)c1ccc(-c2cn(CCn3c(=N)sc4cc(OC(F)(F)F)ccc43)nn2)cc1 | inactive | inactive | inactive | inactive | Active | inactive | inactive | inactive |  |  |  |  | Toxic |
| N=c1sc2cc(OC(F)(F)F)ccc2n1CCn1cc(-c2cc(C(F)(F)F)cc(C(F)(F)F)c2)nn1 | inactive | inactive | inactive | inactive | Active | inactive | inactive | inactive |  |  |  |  |  |
| CC(C)Cc1cn(CCn2c(=N)sc3cc(OC(F)(F)F)ccc32)nn1 | inactive | inactive | inactive | inactive | Active | inactive | inactive | inactive |  |  |  |  |  |
| N#Cc1ccc(-c2cn(CCn3c(=N)sc4cc(OC(F)(F)F)ccc43)nn2)cc1 | inactive | inactive | inactive | inactive | Active | inactive | inactive | inactive |  |  |  |  |  |
| COc1cccc(-c2cn(CCn3c(=N)sc4cc(OC(F)(F)F)ccc43)nn2)c1 | inactive | inactive | inactive | inactive | Active | inactive | inactive | inactive |  |  |  |  |  |
| N=c1sc2cc(OC(F)(F)F)ccc2n1CCn1cc(-c2cccs2)nn1 | inactive | inactive | inactive | inactive | Active | inactive | inactive | Active |  |  |  |  |  |
| N=c1sc2cc(OC(F)(F)F)ccc2n1CCn1cc(C2CCCC2)nn1 | inactive | inactive | inactive | inactive | Active | inactive | inactive | inactive |  |  |  |  |  |
| CCCc1ccc(-c2cn(CCn3c(=N)sc4cc(OC(F)(F)F)ccc43)nn2)cc1 | inactive | inactive | inactive | inactive | Active | inactive | inactive | inactive |  |  |  |  |  |
| N=c1sc2cc(OC(F)(F)F)ccc2n1CCn1cc(-c2ccc(F)cc2)nn1 | inactive | inactive | inactive | inactive | Active | inactive | inactive | inactive |  |  |  |  |  |
| COc1ccc(-c2cn(CCn3c(=N)sc4cc(OC(F)(F)F)ccc43)nn2)cc1 | inactive | inactive | inactive | inactive | Active | inactive | inactive | inactive |  |  |  |  |  |
| N=c1sc2cc(OC(F)(F)F)ccc2n1CCn1cc(-c2cccc3ccccc23)nn1 | inactive | inactive | inactive | inactive | Active | inactive | inactive | inactive |  |  |  |  |  |
| N=c1sc2cc(OC(F)(F)F)ccc2n1CCn1cc(-c2ccc(Cl)cc2)nn1 | inactive | inactive | inactive | inactive | Active | inactive | inactive | inactive |  |  |  |  |  |
| CCCCCCc1ccc(-c2cn(CCn3c(=N)sc4cc(OC(F)(F)F)ccc43)nn2)cc1 | inactive | inactive | inactive | inactive | Active | inactive | inactive | inactive |  |  |  |  |  |
| N=c1sc2cc(OC(F)(F)F)ccc2n1CCn1cc(-c2ccccc2Br)nn1 | inactive | inactive | inactive | inactive | Active | inactive | inactive | inactive |  |  |  |  |  |
| N=c1sc2cc(OC(F)(F)F)ccc2n1CCn1cc(-c2ccc(Br)cc2)nn1 | inactive | inactive | inactive | inactive | Active | inactive | inactive | Active | inactive |  |  |  |  |
| N=c1sc2cc(OC(F)(F)F)ccc2n1CCn1cc(-c2ccc([N+](=O)[O-])cc2)nn1 | inactive | inactive | inactive | inactive | Active | inactive | inactive | inactive |  |  |  |  |  |
| N=c1sc2cc(OC(F)(F)F)ccc2n1CCN1CCC(c2ccccc2)CC1 |  |  |  |  |  |  |  |  |  |  | 3 mg/kg |  |  |
